Assay results from ChEMBL document CHEMBL1152748, “Inhibition of iNOS and COX-2 in human whole blood ex vivo and monocyte-macrophage J774 cells by a new group of aminothiopyrimidone derivatives” (Bioorg Med Chem, 2009).
pIC50: −log10 of the molar value.

Key:
[1] = target: T1, Nitric oxide synthase, inducible (Mus musculus) (UniProt P29477); assay: Activation of iNOS in LPS-stimulated mouse J774 cells assessed as stimulation of nitric oxide generation at 10 uM; type: cell-based
T1 sequence (whole entry): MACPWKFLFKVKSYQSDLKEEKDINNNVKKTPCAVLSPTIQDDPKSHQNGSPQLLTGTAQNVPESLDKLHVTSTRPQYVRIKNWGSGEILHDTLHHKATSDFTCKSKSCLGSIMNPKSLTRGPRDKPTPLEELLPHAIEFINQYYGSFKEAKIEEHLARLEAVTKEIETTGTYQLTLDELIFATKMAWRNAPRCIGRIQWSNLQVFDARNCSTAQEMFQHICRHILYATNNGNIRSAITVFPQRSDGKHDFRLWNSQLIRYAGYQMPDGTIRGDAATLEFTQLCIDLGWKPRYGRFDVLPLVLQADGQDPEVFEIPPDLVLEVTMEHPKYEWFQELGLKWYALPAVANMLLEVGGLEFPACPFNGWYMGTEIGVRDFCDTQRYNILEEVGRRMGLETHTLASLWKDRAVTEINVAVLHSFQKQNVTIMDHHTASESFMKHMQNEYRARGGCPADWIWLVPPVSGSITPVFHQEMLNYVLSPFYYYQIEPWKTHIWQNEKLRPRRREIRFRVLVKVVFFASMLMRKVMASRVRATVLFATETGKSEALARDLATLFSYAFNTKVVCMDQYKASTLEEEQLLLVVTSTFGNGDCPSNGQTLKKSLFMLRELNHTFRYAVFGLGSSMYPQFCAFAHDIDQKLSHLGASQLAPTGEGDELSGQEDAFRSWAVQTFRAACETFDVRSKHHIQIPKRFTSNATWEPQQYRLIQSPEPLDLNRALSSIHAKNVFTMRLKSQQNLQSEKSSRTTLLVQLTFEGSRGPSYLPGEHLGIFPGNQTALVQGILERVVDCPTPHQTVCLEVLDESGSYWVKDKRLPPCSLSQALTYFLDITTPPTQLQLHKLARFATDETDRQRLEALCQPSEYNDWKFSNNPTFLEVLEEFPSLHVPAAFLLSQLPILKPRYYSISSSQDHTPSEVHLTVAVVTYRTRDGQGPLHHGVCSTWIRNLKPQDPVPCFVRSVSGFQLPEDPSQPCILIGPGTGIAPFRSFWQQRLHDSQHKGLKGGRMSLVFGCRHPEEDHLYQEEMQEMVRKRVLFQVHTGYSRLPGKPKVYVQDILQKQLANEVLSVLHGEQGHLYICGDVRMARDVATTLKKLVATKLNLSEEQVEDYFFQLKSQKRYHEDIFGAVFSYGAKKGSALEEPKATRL
In short: (§1)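 J774 cells plated at 2.5×10^5 cells/ml, adhered 24 h, then given LPS 5 µg/ml for 72 h with compound at 10 µM (DMSO vehicle). Supernatant nitrite measured by Griess reaction, 10 min at room temperature, absorbance at 550 nm against sodium nitrite standard (detection limit 1 µM). NGMMA 500 µM served as control. Mean ± SEM, three experiments in triplicate.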

[2] = target: T2, Prostaglandin G/H synthase 2 (Homo sapiens) (UniProt P35354); assay: Activation of COX2 in LPS-stimulated human whole blood assessed as stimulation of PGE2 production at 10 uM […]; type: tissue-based
T2 sequence (whole entry): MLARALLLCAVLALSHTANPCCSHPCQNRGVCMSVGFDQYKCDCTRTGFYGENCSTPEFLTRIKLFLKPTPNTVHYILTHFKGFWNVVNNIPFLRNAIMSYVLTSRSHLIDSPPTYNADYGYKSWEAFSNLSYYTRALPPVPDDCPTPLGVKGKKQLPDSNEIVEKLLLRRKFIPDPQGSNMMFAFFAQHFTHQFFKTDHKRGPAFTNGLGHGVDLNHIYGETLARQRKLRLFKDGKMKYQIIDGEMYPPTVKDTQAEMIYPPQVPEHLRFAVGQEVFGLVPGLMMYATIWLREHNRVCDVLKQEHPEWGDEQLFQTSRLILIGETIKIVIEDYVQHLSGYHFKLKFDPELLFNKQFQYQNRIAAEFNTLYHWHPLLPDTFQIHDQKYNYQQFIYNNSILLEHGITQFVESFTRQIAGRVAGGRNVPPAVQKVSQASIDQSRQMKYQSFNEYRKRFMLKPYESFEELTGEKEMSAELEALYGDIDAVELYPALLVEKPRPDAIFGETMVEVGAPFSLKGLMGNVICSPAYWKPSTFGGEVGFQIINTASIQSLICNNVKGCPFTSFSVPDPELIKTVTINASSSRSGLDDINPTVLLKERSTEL
In short: (§2)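 Heparinized (10 IU) whole blood from young healthy volunteers, drawn 48 h after 300 mg oral aspirin to suppress platelet COX-1. 1 ml aliquots; compound added in DMSO (final 10 µM) before LPS 10 µg/ml, 24 h at 37 °C. Plasma stored at -70 °C, PGE2 by competitive peroxidase EIA at 450 nm (range 50–6400 pg/ml). Mean ± SEM, three experiments in triplicate.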

[3] = target: T3, Prostaglandin G/H synthase 2 (Mus musculus) (UniProt Q05769); assay: Activation of COX2 in LPS-stimulated mouse J774 cells assessed as stimulation of PGE2 production by […]; type: cell-based; design: concentration or dose not given beside the values
T3 sequence (whole entry): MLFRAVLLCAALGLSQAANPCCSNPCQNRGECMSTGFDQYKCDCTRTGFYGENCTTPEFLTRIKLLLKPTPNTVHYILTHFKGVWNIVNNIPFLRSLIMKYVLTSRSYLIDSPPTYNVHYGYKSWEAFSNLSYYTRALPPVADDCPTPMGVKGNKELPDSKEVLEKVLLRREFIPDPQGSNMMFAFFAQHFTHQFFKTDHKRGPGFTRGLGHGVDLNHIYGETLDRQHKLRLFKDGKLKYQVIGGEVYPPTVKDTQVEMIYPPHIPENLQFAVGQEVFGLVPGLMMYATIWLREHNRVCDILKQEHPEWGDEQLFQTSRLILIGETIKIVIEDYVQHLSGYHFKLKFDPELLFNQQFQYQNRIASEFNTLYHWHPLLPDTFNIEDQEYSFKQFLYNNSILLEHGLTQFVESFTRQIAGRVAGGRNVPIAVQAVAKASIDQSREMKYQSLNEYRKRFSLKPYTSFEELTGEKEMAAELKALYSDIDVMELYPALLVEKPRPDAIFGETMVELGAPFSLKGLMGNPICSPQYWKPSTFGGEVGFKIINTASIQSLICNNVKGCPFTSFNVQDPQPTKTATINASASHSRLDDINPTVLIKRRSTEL
In short: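 Mouse J774 monocyte-macrophages in DMEM/10% FCS, plated at 2.5×10^5 cells/ml and adhered 24 h. Stimulated with LPS 5 µg/ml for 72 h with compound (10 µM, DMSO vehicle). Supernatant PGE2 by competitive peroxidase EIA at 450 nm (50–6400 pg/ml) against vehicle control. Mean ± SEM, three experiments in triplicate.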

[4] = target: T1, Nitric oxide synthase, inducible (Mus musculus); assay: Inhibition of iNOS in LPS-stimulated mouse J774 cells assessed as inhibition of nitric oxide generation at 10 uM; type: cell-based; in short: as §1
[5] = target: T2, Prostaglandin G/H synthase 2 (Homo sapiens); settings: Blood, at 10 µM
[6] = target: T4, Prostaglandin G/H synthase 2 (Homo sapiens, UniProt P35354); assay: Inhibition of COX2 in LPS-stimulated human whole blood assessed as inhibition of PGE2 production by […]; type: tissue-based; in short: as §2
T4 sequence (P35354 whole entry): T2 sequence (whole entry)

| Activity [1] [%] | Activity [2] [%] | Activity [3] [%] | inhibition [4] [%] | inhibition [5] [%] | pIC50 [6] | SMILES |
| --- | --- | --- | --- | --- | --- | --- |
| 5 | 21 | 30 |  |  |  | Nn1c(SC(C(=O)O)c2ccccc2)nc2ccccc2c1=O (stereo unspecified) |
| 52 | 90 | 250 |  |  |  | CC(Sc1nc2sc(-c3ccccc3)cc2c(=O)n1N)C(=O)O (stereo unspecified) |
|  |  |  | 55 |  |  | Nn1c(SC(C(=O)O)c2ccccc2)nc2ccsc2c1=O (stereo unspecified) |
|  |  |  | 96 |  |  | Cc1ccc(-c2cc(C(F)(F)F)nn2-c2ccc(S(N)(=O)=O)cc2)cc1 |
|  |  |  | 70 | 90 |  | Nn1c(SC2CCCCC2)nc2sc(-c3ccccc3)cc2c1=O |
| 35 | 28 | 180 |  |  |  | CC(Sc1nc2c([nH]c3ccccc32)c(=O)n1N)C(=O)O (stereo unspecified) |
|  |  |  | 90 |  |  | COc1ccc2c(c1)c(CC(=O)O)c(C)n2C(=O)c1ccc(Cl)cc1 |
|  |  |  | 38 | 70 | 5.15 | Nn1c(SC(C(=O)O)c2ccccc2)nc2ccc(Br)cc2c1=O (stereo unspecified) |
| 11 | 205 | 346 |  |  |  | Cc1sc2nc(SC(C(=O)O)c3ccccc3)n(N)c(=O)c2c1C (stereo unspecified) |
|  |  |  | 60 | 75 |  | Nn1c(Sc2ccc([N+](=O)[O-])cc2[N+](=O)[O-])nc2sc(-c3ccccc3)cc2c1=O |
| 10 | 6 | 52 |  |  |  | CC(Sc1nc2c(sc3ccccc32)c(=O)n1N)C(=O)O (stereo unspecified) |
|  |  |  | 50 | 88 | 5.24 | CC(Sc1nc2ccccc2c(=O)n1N)C(=O)O (stereo unspecified) |
|  |  |  | 100 | 100 | 5.47 | CS(=O)(=O)Nn1c(Sc2ccc([N+](=O)[O-])cc2[N+](=O)[O-])nc2sc(-c3ccccc3)cc2c1=O |
